Measured values taken from ChEMBL document CHEMBL2434893, “Synthesis, DNA binding and anti-leukemic activity of an aminoacyl nucleolipid” (Bioorg Med Chem Lett, 2013).
The source made the active and inactive calls. The calls are words filed in the database; no cut-off is given here.

Columns and labels:
A498 = assay: Cytotoxicity against human A498 cells assessed as cell growth at 10 uM after 48 hrs by SRB assay relative to control; format: functional; details: A498, 48 h, read-out: Activity
Procedure, shortened: (§1)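 NCI Developmental Therapeutics Program 60-cell-line screen at a single dose of 10 μM. Cells incubated with compound for 48 h at 37 °C before viability determination.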

[1] = Binding affinity to GRP78 duplex DNA (unknown origin) assessed as DNA-compound complex formation at 3.9 mM measured at 36 hrs by dynamic light scattering analysis relative to control
Procedure, shortened: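 DNA (1.1 μM), with or without ligand at 3.9 mM, incubated 36 h in phosphate buffer. Particle size then measured by dynamic light scattering against native DNA and ligand alone.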

PC-3 = assay: Cytotoxicity against human PC3 cells assessed as cell growth at 10 uM after 48 hrs by SRB assay relative to control; format: functional; details: PC-3, 48 h, read-out: Activity; procedure, shortened: as §1
OVCAR-3 = assay: Cytotoxicity against human OVCAR3 cells assessed as cell growth at 10 uM after 48 hrs by SRB assay relative to control; format: functional; details: OVCAR-3, 48 h, read-out: Activity; procedure, shortened: as §1
[2] = Binding affinity to GRP78 duplex DNA (unknown origin) assessed as change in duplex DNA hyperchromicity at 0.9 to 3.9 mM after 36 hrs by thermal denaturation assay
Procedure, shortened: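 Duplex DNA (1.1 μM) annealed from complementary strands in phosphate buffer (140 mM KCl, 1 mM MgCl₂, 5 mM sodium phosphate, pH 7.2), with ligand 0.2–3.9 mM. Melting followed as % hyperchromicity at 260 nm over 5–90 °C. Tm shift measured against native duplex.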

NCI-H460 = assay: Cytotoxicity against human NCI-H460 cells assessed as cell growth at 10 uM after 48 hrs by SRB assay relative to control; format: functional; details: NCI-H460, 48 h, read-out: Activity; procedure, shortened: as §1
COLO 205 = assay: Cytotoxicity against human COLO205 cells assessed as cell growth at 10 uM after 48 hrs by SRB assay relative to control; format: functional; details: COLO 205, 48 h, read-out: Activity; procedure, shortened: as §1
Hs-578T = assay: Cytotoxicity against human Hs578T cells assessed as cell growth at 10 uM after 48 hrs by SRB assay relative to control; format: functional; details: read-out: Activity; procedure, shortened: as §1
IGROV-1 = assay: Cytotoxicity against human IGROV1 cells assessed as cell growth at 10 uM after 48 hrs by SRB assay relative to control; format: functional; details: IGROV-1, 48 h, read-out: Activity; procedure, shortened: as §1
KM12 = assay: Cytotoxicity against human KM12 cells assessed as cell growth at 10 uM after 48 hrs by SRB assay relative to control; format: functional; details: KM12, 48 h, read-out: Activity; procedure, shortened: as §1
SK-MEL-28 = assay: Cytotoxicity against human SK-MEL-28 cells assessed as cell growth at 10 uM after 48 hrs by SRB assay relative to control; format: functional; details: SK-MEL-28, 48 h, read-out: Activity; procedure, shortened: as §1
Malme-3M = assay: Cytotoxicity against human MALME-3M cells assessed as cell growth at 10 uM after 48 hrs by SRB assay relative to control; format: functional; details: read-out: Activity; procedure, shortened: as §1
HCC 2998 = assay: Cytotoxicity against human HCC2998 cells assessed as cell growth at 10 uM after 48 hrs by SRB assay relative to control; format: functional; details: HCC 2998, 48 h, read-out: Activity; procedure, shortened: as §1
OVCAR-5 = assay: Cytotoxicity against human OVCAR5 cells assessed as cell growth at 10 uM after 48 hrs by SRB assay relative to control; format: functional; details: OVCAR-5, 48 h, read-out: Activity; procedure, shortened: as §1
DU-145 = assay: Cytotoxicity against human DU145 cells assessed as cell growth at 10 uM after 48 hrs by SRB assay relative to control; format: functional; details: DU-145, 48 h, read-out: Activity; procedure, shortened: as §1
BT-549 = assay: Cytotoxicity against human BT549 cells assessed as cell growth at 10 uM after 48 hrs by SRB assay relative to control; format: functional; details: BT-549, 48 h, read-out: Activity; procedure, shortened: as §1
UACC-257 = assay: Cytotoxicity against human UACC257 cells assessed as cell growth at 10 uM after 48 hrs by SRB assay relative to control; format: functional; details: UACC-257, 48 h, read-out: Activity
Procedure, shortened: (§2)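 Single-dose (10 μM) screen run by the NCI Developmental Therapeutics Program on its 60 human cancer cell line panel. Viability was determined after 48 h incubation with the cells at 37 °C.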

RPMI-8226 = assay: Cytotoxicity against human RPMI8226 cells assessed as cell growth at 10 uM after 48 hrs by SRB assay relative to control; format: functional; details: RPMI-8226, 48 h, read-out: Activity; procedure, shortened: as §1
SF-295 = assay: Cytotoxicity against human SF295 cells assessed as cell growth at 10 uM after 48 hrs by SRB assay relative to control; format: functional; details: SF-295, 48 h, read-out: Activity; procedure, shortened: as §1
HCT-15 = assay: Cytotoxicity against human HCT15 cells assessed as cell growth at 10 uM after 48 hrs by SRB assay relative to control; format: functional; details: HCT-15, 48 h, read-out: Activity; procedure, shortened: as §1
HOP-62 = assay: Cytotoxicity against human HOP62 cells assessed as cell growth at 10 uM after 48 hrs by SRB assay relative to control; format: functional; details: HOP-62, 48 h, read-out: Activity; procedure, shortened: as §1
SN12C = assay: Cytotoxicity against human SN12C cells assessed as cell growth at 10 uM after 48 hrs by SRB assay relative to control; format: functional; details: read-out: Activity; procedure, shortened: as §2
K562 = assay: Cytotoxicity against human K562 cells assessed as cell growth at 10 uM after 48 hrs by SRB assay relative to control; format: functional; details: K562, 48 h, read-out: Activity; procedure, shortened: as §1
SR = assay: Cytotoxicity against human SR cells assessed as cell growth at 10 uM after 48 hrs by SRB assay relative to control; format: functional; details: read-out: Activity; procedure, shortened: as §2
MDA-MB-468 = assay: Cytotoxicity against human MDA-MB-468 cells assessed as cell growth at 10 uM after 48 hrs by SRB assay relative to control; format: functional; details: MDA-MB-468, 48 h, read-out: Activity; procedure, shortened: as §1
786-0 = assay: Cytotoxicity against human 786-0 cells assessed as cell growth at 10 uM after 48 hrs by SRB assay relative to control; format: functional; details: 786-0, 48 h, read-out: Activity; procedure, shortened: as §1
MDA-MB-231 = assay: Cytotoxicity against human MDA-MB-231 cells assessed as cell growth at 10 uM after 48 hrs by SRB assay relative to control; format: functional; details: MDA-MB-231, 48 h, read-out: Activity; procedure, shortened: as §1
SNB-19 = assay: Cytotoxicity against human SNB19 cells assessed as cell growth at 10 uM after 48 hrs by SRB assay relative to control; format: functional; details: SNB-19, 48 h, read-out: Activity; procedure, shortened: as §2
A549 = assay: Cytotoxicity against human A549 cells assessed as cell growth at 10 uM after 48 hrs by SRB assay relative to control; format: functional; details: A549, 48 h, read-out: Activity; procedure, shortened: as §1
SNB-75 = assay: Cytotoxicity against human SNB75 cells assessed as cell growth at 10 uM after 48 hrs by SRB assay relative to control; format: functional; details: SNB-75, 48 h, read-out: Activity; procedure, shortened: as §2
[3] = Cytotoxicity against human NCI-ADR-RES cells assessed as cell growth at 10 uM after 48 hrs by SRB assay relative to control; format: functional; details: read-out: Activity; procedure, shortened: as §1

CCCCCCCCCCCCCCCC(=O)O[C@@H]1[C@H](OC(=O)CCCCCCCCCCCCCCC)[C@@H](C(=O)N[C@@H](CCCCN)C(=O)OC)O[C@H]1n1cnc2c(=O)[nH]c(NC(=O)C(C)C)nc21.Cl
growth at 10 µM (A498): 98.1% | fold change (FC) [1]: > 2 | growth at 10 µM (PC-3): 103% | growth at 10 µM (OVCAR-3): 105% | Activity [2]: Active | growth at 10 µM (NCI-H460): 101% | growth at 10 µM (COLO 205): 101% | growth at 10 µM (Hs-578T): 107% | growth at 10 µM (IGROV-1): 91.8% | growth at 10 µM (KM12): 95% | growth at 10 µM (SK-MEL-28): 113% | growth at 10 µM (Malme-3M): 98.5% | growth at 10 µM (HCC 2998): 101% | growth at 10 µM (OVCAR-5): 108% | growth at 10 µM (DU-145): 107% | growth at 10 µM (BT-549): 105% | growth at 10 µM (UACC-257): 90.1% | growth at 10 µM (RPMI-8226): 92.5% | growth at 10 µM (SF-295): 108% | growth at 10 µM (HCT-15): 96.6% | growth at 10 µM (HOP-62): 104% | growth at 10 µM (SN12C): 105% | growth at 10 µM (K562): 82.9% | growth at 10 µM (SR): 9.69% | growth at 10 µM (MDA-MB-468): 83.1% | growth at 10 µM (786-0): 98.1% | growth at 10 µM (MDA-MB-231): 118% | growth at 10 µM (SNB-19): 93.5% | growth at 10 µM (A549): 99.8% | growth at 10 µM (SNB-75): 94.1% | growth at 10 µM [3]: 102%
